According to the RNAGym collection of RNA variant scans (doi:10.1002/anie.201605470):

B1: Osa-1-4 twister ribozyme (parent)
chain: CCGCCUAACACUGCCAAUGCCGGUCCCAAGCCCGGAUAAAAGUGGAGGGGGCGG

Variants of: B1
Test: self-cleavage, relative activity (ratio to wild type); higher = more cleavage; co-transcriptional
Summary of the method: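 Values are relative activity: the fraction cleaved, normalised to wild type. A doped DNA template for a 54-nucleotide twister ribozyme from Oryza sativa had 97 % wild-type base and 1 % of each other base at the 48 positions downstream of the cleavage site. The RNA was transcribed in vitro for 2 h at 37 °C so that it could cleave itself co-transcriptionally, then sequenced deeply, with cleavage status scored from the presence or absence of upstream sequence in reads.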
In the case of A17C G23U, the self-cleavage is reported as 0.04.
Work on A17C G23A yielded a self-cleavage of 0.07.
A17C G23C gave a self-cleavage of 0.03.
A17G G23U showed a self-cleavage of 0.08.
A17G G23A showed a self-cleavage of 0.43.
Variant A17G G23C has a self-cleavage of 0.08.
A17C G42C showed a self-cleavage of 0.21.
Variant A17C G42U has a self-cleavage of 0.57.
A17C G42A showed a self-cleavage of 0.5.
A17C C31U showed a self-cleavage of 0.16.
A17C C31A gave a self-cleavage of 0.03.
Work on A17C C31G yielded a self-cleavage of 0.05.
A17G A38C showed a self-cleavage of 0.96.
With A17G A38U the self-cleavage was 0.97.
For A17G A38G, the self-cleavage was 0.99.
A17G C31U showed a self-cleavage of 0.9.
Work on A17G C31A yielded a self-cleavage of 0.05.
For A17G C31G, the self-cleavage was 0.22.
Variant A17G A40G has a self-cleavage of 0.89.
A17G A40C showed a self-cleavage of 0.09.
A17G A40U showed a self-cleavage of 0.83.
For A17C A8G, the self-cleavage was 0.12.
A17C A8U gave a self-cleavage of 0.06.
For A17C A8C, the self-cleavage was 0.08.
In the case of A17C C27G, the self-cleavage is reported as 0.03.
Work on A17C C27U yielded a self-cleavage of 0.06.
Work on A17C C27A yielded a self-cleavage of 0.06.
Work on A17G C14A yielded a self-cleavage of 0.19.
Work on A17G C14G yielded a self-cleavage of 0.29.
A17G C14U gave a self-cleavage of 0.69.
For A17C U37G, the self-cleavage was 0.81.
With A17C U37A the self-cleavage was 0.41.
Work on A17C U37C yielded a self-cleavage of 0.85.
With A16U G50C the self-cleavage was 0.95.
Work on A16U G50U yielded a self-cleavage of 0.94.
Work on A16U G50A yielded a self-cleavage of 0.67.
Variant A16U C11G has a self-cleavage of 0.55.
A16U C11A showed a self-cleavage of 0.64.
With A16U C11U the self-cleavage was 0.8.
A17C A41C gave a self-cleavage of 0.68.
A17C A41U showed a self-cleavage of 0.81.
For A17C A41G, the self-cleavage was 0.68.
In the case of A16U C25U, the self-cleavage is reported as 0.84.
In the case of A16U C25G, the self-cleavage is reported as 0.08.
Variant A16U C25A has a self-cleavage of 0.11.
A17C A29U gave a self-cleavage of 0.04.
A17C A29G showed a self-cleavage of 0.05.
A17C A29C showed a self-cleavage of 0.03.
In the case of A17G C25U, the self-cleavage is reported as 0.87.
A17G C25G gave a self-cleavage of 0.13.
Variant A17G C25A has a self-cleavage of 0.21.
Work on A17G A29U yielded a self-cleavage of 0.27.
Work on A17G A29C yielded a self-cleavage of 0.07.
With A17G A29G the self-cleavage was 0.35.
A17C G49A gave a self-cleavage of 0.05.
Work on A17C G49C yielded a self-cleavage of 0.04.
For A17C G49U, the self-cleavage was 0.05.
Work on A16U G54A yielded a self-cleavage of 0.93.
A16U G54U showed a self-cleavage of 0.94.
In the case of A16U G54C, the self-cleavage is reported as 0.88.
In the case of A17C A46C, the self-cleavage is reported as 0.05.
For A17C A46G, the self-cleavage was 0.05.
With A17C A46U the self-cleavage was 0.05.
In the case of A17C C15G, the self-cleavage is reported as 0.64.
A17C C15A showed a self-cleavage of 0.7.
A17C C15U gave a self-cleavage of 0.77.
With A17G G30C the self-cleavage was 0.06.
With A17G G30U the self-cleavage was 0.05.
In the case of A17G G30A, the self-cleavage is reported as 0.05.
A17G C9G showed a self-cleavage of 0.78.
In the case of A17G C9U, the self-cleavage is reported as 0.47.
For A17G C9A, the self-cleavage was 0.33.
With A16U U18A the self-cleavage was 0.89.
In the case of A16U U18G, the self-cleavage is reported as 0.66.
In the case of A16U U18C, the self-cleavage is reported as 0.87.
A16U G30A gave a self-cleavage of 0.03.
For A16U G30C, the self-cleavage was 0.04.
A16U G30U showed a self-cleavage of 0.03.
Variant A17C G35U has a self-cleavage of 0.6.
In the case of A17C G35A, the self-cleavage is reported as 0.6.
With A17C G35C the self-cleavage was 0.45.
With A17G G22C the self-cleavage was 0.15.
A17G G22U gave a self-cleavage of 0.79.
Variant A17G G22A has a self-cleavage of 0.97.
Work on A17C C25G yielded a self-cleavage of 0.03.
A17C C25A showed a self-cleavage of 0.04.
For A17C C25U, the self-cleavage was 0.18.
A17C A28C showed a self-cleavage of 0.6.
Variant A17C A28G has a self-cleavage of 0.05.
Variant A17C A28U has a self-cleavage of 0.29.
In the case of A16U C33G, the self-cleavage is reported as 0.04.
A16U C33U gave a self-cleavage of 0.71.
Variant A16U C33A has a self-cleavage of 0.11.
A17G A7G gave a self-cleavage of 0.49.
In the case of A17G A7U, the self-cleavage is reported as 0.1.
Work on A17G A7C yielded a self-cleavage of 0.08.
A16U U37C gave a self-cleavage of 1.06.
Work on A16U U37G yielded a self-cleavage of 1.
With A16U U37A the self-cleavage was 0.83.
Work on A16U G44C yielded a self-cleavage of 0.91.
For A16U G44A, the self-cleavage was 0.94.
For A16U G44U, the self-cleavage was 0.92.
Work on A17C G53A yielded a self-cleavage of 0.86.
For A17C G53C, the self-cleavage was 0.1.
Variant A17C G53U has a self-cleavage of 0.36.
With A16U G49U the self-cleavage was 0.11.
A16U G49C showed a self-cleavage of 0.06.
Variant A16U G49A has a self-cleavage of 0.11.
Variant A16U U12G has a self-cleavage of 0.16.
Work on A16U U12A yielded a self-cleavage of 0.92.
For A16U U12C, the self-cleavage was 0.47.
Variant A17C G50A has a self-cleavage of 0.51.
With A17C G50U the self-cleavage was 0.86.
A17C G50C gave a self-cleavage of 0.9.
In the case of A17C A36G, the self-cleavage is reported as 0.75.
In the case of A17C A36C, the self-cleavage is reported as 0.21.
In the case of A17C A36U, the self-cleavage is reported as 0.66.
For A17C C32A, the self-cleavage was 0.06.
A17C C32G showed a self-cleavage of 0.08.
A17C C32U showed a self-cleavage of 0.05.
A17C C11A gave a self-cleavage of 0.06.
In the case of A17C C11G, the self-cleavage is reported as 0.05.
Variant A17C C11U has a self-cleavage of 0.14.
Variant A16U G19C has a self-cleavage of 0.09.
A16U G19A gave a self-cleavage of 0.89.
For A16U G19U, the self-cleavage was 0.26.
For A17C U18C, the self-cleavage was 0.57.
Variant A17C U18A has a self-cleavage of 0.78.
A17C U18G gave a self-cleavage of 0.79.
Variant A16U G35A has a self-cleavage of 0.76.
In the case of A16U G35U, the self-cleavage is reported as 0.82.
A16U G35C showed a self-cleavage of 0.17.
With A17G C27U the self-cleavage was 0.29.
In the case of A17G C27A, the self-cleavage is reported as 0.35.
With A17G C27G the self-cleavage was 0.13.
In the case of A17C G47A, the self-cleavage is reported as 0.07.
In the case of A17C G47C, the self-cleavage is reported as 0.05.
A17C G47U showed a self-cleavage of 0.09.
A16U G48U showed a self-cleavage of 0.06.
Variant A16U G48C has a self-cleavage of 0.07.
A16U G48A showed a self-cleavage of 0.08.
A16U G47C showed a self-cleavage of 0.08.
For A16U G47U, the self-cleavage was 0.2.
With A16U G47A the self-cleavage was 0.24.
Work on A17C C9U yielded a self-cleavage of 0.1.
Work on A17C C9A yielded a self-cleavage of 0.08.
Variant A17C C9G has a self-cleavage of 0.12.
A16U C26U gave a self-cleavage of 0.9.
With A16U C26A the self-cleavage was 0.03.
For A16U C26G, the self-cleavage was 0.11.
Work on A16U U43C yielded a self-cleavage of 0.36.
Work on A16U U43A yielded a self-cleavage of 0.85.
Variant A16U U43G has a self-cleavage of 0.33.
Variant A16U G42C has a self-cleavage of 0.33.
With A16U G42A the self-cleavage was 0.8.
In the case of A16U G42U, the self-cleavage is reported as 0.73.
Variant A17C U12C has a self-cleavage of 0.08.
With A17C U12G the self-cleavage was 0.18.
Work on A17C U12A yielded a self-cleavage of 0.15.
With A17C G34C the self-cleavage was 0.14.
A17C G34U showed a self-cleavage of 0.26.
A17C G34A gave a self-cleavage of 0.34.
In the case of A17G A36U, the self-cleavage is reported as 1.01.
A17G A36C showed a self-cleavage of 0.82.
With A17G A36G the self-cleavage was 0.99.
With A16U C9U the self-cleavage was 0.62.
A16U C9G gave a self-cleavage of 0.91.
